Laboratory results: ChEMBL document CHEMBL1141258, “Prismatomerin, a new iridoid from Prismatomeris tetrandra. Structure elucidation, determination of absolute configuration, and cytotoxicity” (J Nat Prod, 2007)
Active and inactive are the calls of the source. No cut-off for these calls is given here.

Assays:
SF-295 = test: Growth inhibition of human SF295 cells after 48 hrs by SRB assay; assay type: functional
Summary of the method: (§1)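 Run at NCI in the 60-human-tumor-cell-line anticancer screen. Each compound was tested at a minimum of five concentrations at 10-fold dilutions.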

SK-MEL-28 = test: Growth inhibition of human SK-MEL28 cells after 48 hrs by SRB assay; assay type: functional; conditions: SK-MEL-28, 48 h
Summary of the method: (§2)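 NCI 60 human tumour cell line in vitro anticancer screen, run at NCI. Compound tested at a minimum of five concentrations in 10-fold dilutions per cell line.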

L929 = test: Antiproliferative activity against mouse L929 cells after 5 days by SRB assay; assay type: cell-based; conditions: L929, 120 h
Hs-578T = test: Growth inhibition of human HS578T cells after 48 hrs by SRB assay; assay type: functional; summary of the method: as §2
NCI-H522 = test: Growth inhibition of human NCI-H522 cells after 48 hrs by SRB assay; assay type: functional; conditions: NCI-H522, 48 h; summary of the method: as §2
DU-145 = test: Growth inhibition of human DU145 cells after 48 hrs by SRB assay; assay type: functional; summary of the method: as §1
SK-MEL-2 = test: Growth inhibition of human SK-MEL2 cells after 48 hrs by SRB assay; assay type: functional; summary of the method: as §1
ACHN = test: Growth inhibition of human ACHN cells after 48 hrs by SRB assay; assay type: functional; summary of the method: as §2
Malme-3M = test: Growth inhibition of human MALME-3M cells after 48 hrs by SRB assay; assay type: functional; summary of the method: as §2
[1] = (§3) Growth inhibition of human […] cells after 48 hrs by SRB assay; assay type: functional; summary of the method: as §1
MDA-MB235 = test: as §3; assay type: functional; summary of the method: as §1
RXF 393 = test: Growth inhibition of human RFX393 cells after 48 hrs by SRB assay; assay type: functional; conditions: RXF 393, 48 h; summary of the method: as §1
SW480 = test: Antiproliferative activity against human SW480 cells after 5 days by MTT assay; conditions: SW480, 120 h
COLO 205 = test: Growth inhibition of human COLO205 cells after 48 hrs by SRB assay; assay type: functional; conditions: COLO 205, 48 h; summary of the method: as §2
RPMI-8226 = test: Growth inhibition of human RPMI8226 cells after 48 hrs by SRB assay; assay type: functional; conditions: RPMI-8226, 48 h; summary of the method: as §2
SK-MEL-5 = test: Growth inhibition of human SKMEL5 cells after 48 hrs by SRB assay; assay type: functional; summary of the method: as §1
SNB-19 = test: Growth inhibition of human SNB19 cells after 48 hrs by SRB assay; assay type: functional; conditions: SNB-19, 48 h; summary of the method: as §1
MOLT-4 = test: Growth inhibition of human MOLT4 cells after 48 hrs by SRB assay; assay type: functional; conditions: MOLT-4, 48 h; summary of the method: as §1
U-251 = test: Growth inhibition of human U251 cells after 48 hrs by SRB assay; assay type: functional; conditions: U-251, 48 h; summary of the method: as §1
NCI-H460 = test: Growth inhibition of human NCI-H460 cells after 48 hrs by SRB assay; assay type: functional; conditions: NCI-H460, 48 h; summary of the method: as §2
M14 = test: Growth inhibition of human M14 cells after 48 hrs by SRB assay; assay type: functional; summary of the method: as §1
CAKI-1 = test: Growth inhibition of human CAKI1 cells after 48 hrs by SRB assay; assay type: functional; conditions: CAKI-1, 48 h; summary of the method: as §1
TK-10 = test: Growth inhibition of human TK10 cells after 48 hrs by SRB assay; assay type: functional; conditions: TK-10, 48 h; summary of the method: as §2
HCT-15 = test: Growth inhibition of human HCT15 cells after 48 hrs by SRB assay; assay type: functional; conditions: HCT-15, 48 h; summary of the method: as §1
SN12C = test: Growth inhibition of human SN12C cells after 48 hrs by SRB assay; assay type: functional; summary of the method: as §1
KM12 = test: Growth inhibition of human KM12 cells after 48 hrs by SRB assay; assay type: functional; conditions: KM12, 48 h; summary of the method: as §1
OVCAR-8 = test: Growth inhibition of human OVACAR8 cells after 48 hrs by SRB assay; assay type: functional; conditions: OVCAR-8, 48 h; summary of the method: as §1
OVCAR-5 = test: Growth inhibition of human OVACAR5 cells after 48 hrs by SRB assay; assay type: functional; conditions: OVCAR-5, 48 h; summary of the method: as §1
PC-3 = test: Growth inhibition of human PC3 cells after 48 hrs by SRB assay; assay type: functional; conditions: PC-3, 48 h; summary of the method: as §2
T47D = test: Growth inhibition of human T47D cells after 48 hrs by SRB assay; assay type: functional; summary of the method: as §2
EKVX = test: Growth inhibition of human EKVX cells after 48 hrs by SRB assay; assay type: functional; summary of the method: as §2
HT-29 = test: Growth inhibition of human HT29 cells after 48 hrs by SRB assay; assay type: functional; conditions: HT-29, 48 h; summary of the method: as §2
[2] = Antiproliferative activity against human KB31 cells after 5 days by MTT assay; conditions: KB 3-1, 120 h
SR = test: Growth inhibition of human SR cells after 48 hrs by SRB assay; assay type: functional; summary of the method: as §1
UO-31 = test: Growth inhibition of human UO31 cells after 48 hrs by SRB assay; assay type: functional; conditions: UO-31, 48 h; summary of the method: as §2
HOP-62 = test: Growth inhibition of human HOP62 cells after 48 hrs by SRB assay; assay type: functional; conditions: HOP-62, 48 h; summary of the method: as §1
NCI/ADR-RES = test: Growth inhibition of human NCI/ADR-RES cells after 48 hrs by SRB assay; assay type: functional; summary of the method: as §2
OVCAR-4 = test: Growth inhibition of human OVACAR4 cells after 48 hrs by SRB assay; assay type: functional; conditions: OVCAR-4, 48 h; summary of the method: as §1
SW-620 = test: Growth inhibition of human SW620 cells after 48 hrs by SRB assay; assay type: functional; conditions: SW-620, 48 h; summary of the method: as §2
[3] = read-out: Log LC50 (the source's name) (converted)

Which results are given for `COC(=O)C1=CO[C@@H]2O[C@H]3/C(=C\c4ccc(O)cc4)C(=O)O[C@]34C=C[C@H]1[C@H]24` [PRISMATOMERIN]?
Activity (SF-295): inactive; GI50 (SF-295; SF-295, 48 h): 589 nM; GI50 (SK-MEL-28): 316 nM; CC50 (SK-MEL-28; [3]): > 100000 nM; IC50 (L929): 210 nM; GI50 (Hs-578T): 257 nM; CC50 (Hs-578T; [3]): > 100000 nM; GI50 (NCI-H522): 186 nM; CC50 (NCI-H522; [3]): 1350 nM; Activity (DU-145): inactive; GI50 (DU-145; DU-145, 48 h): 115 nM; Activity (SK-MEL-2): inactive; GI50 (SK-MEL-2; SK-MEL-2, 48 h): 166 nM; GI50 (ACHN): < 10 nM; CC50 (ACHN; [3]): 2090 nM; GI50 (Malme-3M): 135 nM; CC50 (Malme-3M; [3]): 4680 nM; GI50 [1]: 200 nM; Activity (MDA-MB235): inactive; GI50 (RXF 393): < 10 nM; CC50 (RXF 393; [3]): 661 nM; TGI (RXF 393; read-out: Log TGI (converted)): 162 nM; IC50 (SW480): 60 nM; GI50 (COLO 205): 537 nM; CC50 (COLO 205; [3]): > 100000 nM; GI50 (RPMI-8226): < 10 nM; CC50 (RPMI-8226; [3]): > 100000 nM; Activity (SK-MEL-5): inactive; GI50 (SK-MEL-5; SK-MEL-5, 48 h): < 10 nM; TGI (SK-MEL-5; SK-MEL-5, 48 h, read-out: Log TGI (converted)): 186 nM; GI50 (SNB-19): 347 nM; CC50 (SNB-19; [3]): 26900 nM; TGI (SNB-19; read-out: Log TGI (converted)): 110000 nM; GI50 (MOLT-4): < 10 nM; GI50 (U-251): 295 nM; CC50 (U-251; [3]): 60300 nM; TGI (U-251; read-out: Log TGI (converted)): 955 nM; GI50 (NCI-H460): 240 nM; CC50 (NCI-H460; [3]): > 100000 nM; Activity (M14): inactive; GI50 (M14; M14, 48 h): 162 nM; GI50 (CAKI-1): 126 nM; CC50 (CAKI-1; [3]): 8710 nM; TGI (CAKI-1; read-out: Log TGI (converted)): 501 nM; GI50 (TK-10): 288 nM; CC50 (TK-10; [3]): 3980 nM; GI50 (HCT-15): 162 nM; CC50 (HCT-15; [3]): 3800 nM; TGI (HCT-15; read-out: Log TGI (converted)): 575 nM; GI50 (SN12C): 174 nM; CC50 (SN12C; [3]): 813 nM; TGI (SN12C; read-out: Log TGI (converted)): 380 nM; GI50 (KM12): 302 nM; CC50 (KM12; [3]): > 100000 nM; TGI (KM12; read-out: Log TGI (converted)): 1510 nM; GI50 (OVCAR-8): 174 nM; CC50 (OVCAR-8; [3]): 2240 nM; TGI (OVCAR-8; read-out: Log TGI (converted)): 501 nM; GI50 (OVCAR-5): 257 nM; CC50 (OVCAR-5; [3]): 813 nM; TGI (OVCAR-5; read-out: Log TGI (converted)): 407 nM; GI50 (PC-3): 170 nM; CC50 (PC-3; [3]): 3020 nM; GI50 (T47D): 380 nM; CC50 (T47D; [3]): 3890 nM; GI50 (EKVX): 355 nM; CC50 (EKVX; [3]): 40700 nM; GI50 (HT-29): 107 nM; CC50 (HT-29; [3]): > 100000 nM; IC50 [2]: 410 nM; GI50 (SR): 10.5 nM; CC50 (SR; [3]): > 100000 nM; TGI (SR; read-out: Log TGI (converted)): 468 nM; GI50 (UO-31): 120 nM; CC50 (UO-31; [3]): 813 nM; GI50 (HOP-62): 263 nM; CC50 (HOP-62; [3]): 2820 nM; TGI (HOP-62; read-out: Log TGI (converted)): 708 nM; GI50 (NCI/ADR-RES): 170 nM; CC50 (NCI/ADR-RES; [3]): 17400 nM; GI50 (OVCAR-4): 575 nM; CC50 (OVCAR-4; [3]): > 100000 nM; TGI (OVCAR-4; read-out: Log TGI (converted)): 3470 nM; GI50 (SW-620): < 10 nM; CC50 (SW-620; [3]): > 100000 nM
